The target in data set [1] is T1, Broad substrate specificity ATP-binding cassette transporter ABCG2 (Homo sapiens, UniProt Q9UNQ0).
T1 sequence (Q9UNQ0 whole entry): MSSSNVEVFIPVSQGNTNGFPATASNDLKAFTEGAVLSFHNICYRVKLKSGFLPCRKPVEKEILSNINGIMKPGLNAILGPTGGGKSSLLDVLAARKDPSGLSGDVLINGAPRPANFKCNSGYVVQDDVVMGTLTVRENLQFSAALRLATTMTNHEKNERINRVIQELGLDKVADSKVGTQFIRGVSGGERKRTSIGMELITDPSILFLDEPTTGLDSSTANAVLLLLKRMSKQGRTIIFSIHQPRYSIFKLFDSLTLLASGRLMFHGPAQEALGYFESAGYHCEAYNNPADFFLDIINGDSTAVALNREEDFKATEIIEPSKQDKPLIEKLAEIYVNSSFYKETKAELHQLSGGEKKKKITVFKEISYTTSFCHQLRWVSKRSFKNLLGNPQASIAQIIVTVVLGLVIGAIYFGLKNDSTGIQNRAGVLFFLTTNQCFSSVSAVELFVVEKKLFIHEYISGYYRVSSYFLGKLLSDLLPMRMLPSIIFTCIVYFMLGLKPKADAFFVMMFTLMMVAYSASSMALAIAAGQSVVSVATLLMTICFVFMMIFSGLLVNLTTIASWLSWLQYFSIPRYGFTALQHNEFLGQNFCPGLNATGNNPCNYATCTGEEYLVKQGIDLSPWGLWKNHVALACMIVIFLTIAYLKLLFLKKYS
The data set is described as follows: Reversal of human ABCG2-mediated multidrug resistance in HEK293/R482 cells assessed as fold-change in topotecan IC50 at 0.5 uM after 72 hrs by CCK8 relative to topotecan IC50. It counts as cell-based. A digest of the protocol:
(§1)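 Cells were seeded at 5000/well for 24 h, then given colchicine, etoposide, mitoxantrone or topotecan ± non-toxic modulator (0.5–3.0 μM) for 72 h, with DMSO up to 0.5%. IC50 came from fitted curves (mean ± SD, three experiments). Fold-reversal = IC50 without modulator ÷ IC50 with modulator.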

The test system of another data set is S1. Briefly: Effect on mitoxantrone-induced cytotoxicity against human S1 cells assessed as fold change in mitoxantrone IC50 at 1 uM after 72 hrs by MTT assay relative to mitoxantrone IC50. It counts as functional. The method in brief:
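Parental S1 colon and H460 lung cancer cells were exposed for 72 h to a mitoxantrone or topotecan concentration series, with or without modulator at 0.5–3.0 μM, and read by MTT. Fold-reversal is IC50 without modulator divided by IC50 with modulator, taken from dose-response curves of three independent experiments.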

Another data set is filed under the species Homo sapiens. The data set is described as follows: Downregulation of ABCG2 expression in human NCI-H460/MX20 cells at 0.5 to 3 uM incubated for 72 hrs by Western blot analysis. The class given is functional, cell-based. A digest of the protocol:
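S1-M1–80 and H460-MX20 cells were treated with 0.5–3.0 μM or DMSO vehicle for 72 h, then run on SDS-PAGE and immunoblotted with BXP-21 (1:15000) for ABCG2. α-Tubulin (1:100000) served as loading control, with HRP goat anti-mouse secondary. Bands were quantified as mean ± SEM of three independent experiments.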

Another data set relates to NCI-H460. The data set is described as follows: Cytotoxicity against human H460 cells after 72 hrs by MTT assay. The conditions noted are these: NCI-H460, 72 h. It counts as functional, cell-based. The method in brief:
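Cells seeded at 5000/well, allowed 24 h, then exposed to a concentration series for 72 h at 37 °C in DMSO vehicle (up to 0.5% v/v). HEK293 lines were read with CCK-8 and cancer lines with MTT. IC50 was taken from fitted dose-response curves over at least three independent experiments. Lines were kept drug-free for 7 days before assay.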
A general note: Tetrazolium dyes change colour on reduction, which living cells bring about.

The target in data set [2] is Multidrug resistance-associated protein 1 (Homo sapiens, UniProt P33527). The data set is described as follows: Reversal of human ABCC1-mediated multidrug resistance in HEK293/MRP1 cells assessed as fold-change in etoposide IC50 at 1 uM after 72 hrs by CCK8 relative to etoposide IC50. It counts as cell-based. The method in brief:
as §1

The source made the active and inactive calls. The rule behind the calls is not given here.

Chain of Multidrug resistance-associated protein 1 (P33527 whole entry): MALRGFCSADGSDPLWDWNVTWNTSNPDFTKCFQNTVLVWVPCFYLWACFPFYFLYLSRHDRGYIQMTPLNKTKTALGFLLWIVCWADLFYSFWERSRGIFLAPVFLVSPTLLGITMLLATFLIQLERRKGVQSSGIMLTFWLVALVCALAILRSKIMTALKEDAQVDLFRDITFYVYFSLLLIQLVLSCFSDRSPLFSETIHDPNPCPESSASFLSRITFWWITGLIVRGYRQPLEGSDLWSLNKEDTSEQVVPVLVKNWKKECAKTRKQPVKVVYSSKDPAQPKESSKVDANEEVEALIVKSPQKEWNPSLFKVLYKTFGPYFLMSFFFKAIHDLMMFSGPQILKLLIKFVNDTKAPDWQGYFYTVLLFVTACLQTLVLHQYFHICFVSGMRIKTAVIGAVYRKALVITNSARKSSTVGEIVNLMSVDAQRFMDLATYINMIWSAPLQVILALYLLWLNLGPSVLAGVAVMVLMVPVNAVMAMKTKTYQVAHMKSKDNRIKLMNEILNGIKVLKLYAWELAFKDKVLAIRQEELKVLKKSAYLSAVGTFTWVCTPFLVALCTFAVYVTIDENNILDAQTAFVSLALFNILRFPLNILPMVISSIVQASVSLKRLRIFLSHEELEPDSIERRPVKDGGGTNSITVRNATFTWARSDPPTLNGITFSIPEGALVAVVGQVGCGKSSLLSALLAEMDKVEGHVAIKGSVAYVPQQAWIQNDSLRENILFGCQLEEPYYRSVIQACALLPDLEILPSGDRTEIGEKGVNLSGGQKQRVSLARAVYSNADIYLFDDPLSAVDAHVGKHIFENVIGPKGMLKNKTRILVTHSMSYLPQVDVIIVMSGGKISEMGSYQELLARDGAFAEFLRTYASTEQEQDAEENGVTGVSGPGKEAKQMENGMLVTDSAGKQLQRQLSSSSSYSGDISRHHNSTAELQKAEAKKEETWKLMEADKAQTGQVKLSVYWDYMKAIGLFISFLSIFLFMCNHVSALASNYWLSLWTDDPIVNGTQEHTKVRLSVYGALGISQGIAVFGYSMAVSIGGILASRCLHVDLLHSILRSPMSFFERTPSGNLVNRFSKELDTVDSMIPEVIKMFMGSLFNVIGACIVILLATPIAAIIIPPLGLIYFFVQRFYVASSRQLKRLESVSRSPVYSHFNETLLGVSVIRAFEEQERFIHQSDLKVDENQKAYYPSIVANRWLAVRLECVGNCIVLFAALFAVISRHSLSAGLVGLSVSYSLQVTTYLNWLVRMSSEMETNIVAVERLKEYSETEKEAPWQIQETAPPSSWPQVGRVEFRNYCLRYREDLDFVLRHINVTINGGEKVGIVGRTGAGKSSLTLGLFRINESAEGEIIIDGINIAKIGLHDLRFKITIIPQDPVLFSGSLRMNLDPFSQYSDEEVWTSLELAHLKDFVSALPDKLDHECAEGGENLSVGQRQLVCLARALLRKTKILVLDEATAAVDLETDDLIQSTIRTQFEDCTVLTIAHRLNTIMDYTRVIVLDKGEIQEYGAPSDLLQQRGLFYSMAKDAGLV

For orientation: IC50 means the concentration at which inhibition is half-maximal. High values mean weaker potency in that assay, low ones greater potency in that assay. As to `C=CC(C)(C)c1cc(/C=C/C(=O)c2ccc(O)cc2)c(OC)cc1O` [LICOAGROCHACONE A], the figures for the “fold change (FC)” value (in data set [1]; in the data set with S1; in data set [2]) were 2.2, 1.1 and 1.3, respectively. The outcome in the data set listed under Homo sapiens was inactive. Also, the IC50 with NCI-H460 fell in the range of 10 to 50 µM.

The values are drawn from ChEMBL document CHEMBL4627381, “Licochalcone A Selectively Resensitizes ABCG2-Overexpressing Multidrug-Resistant Cancer Cells to Chemotherapeutic Drugs” (J Nat Prod, 2020).
